MC4R antag cAMP = antagonists of human melanocortin 4 receptor (MC4R) | MC4R-expressing cells, MTII-stimulated cAMP, LANCE TR-FRET | inhibition, % at 6.5 µM | 0.48% of 360,000 active;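 active = inhibition above its plate's cutoff, the mean of tested wells on that plate plus 3 SD, cut at about 29% in these data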;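 note: 0% = Melanotan II alone and 100% = Melanotan II plus saturating MCL0020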
Target sequence (P32245 whole entry, looked up): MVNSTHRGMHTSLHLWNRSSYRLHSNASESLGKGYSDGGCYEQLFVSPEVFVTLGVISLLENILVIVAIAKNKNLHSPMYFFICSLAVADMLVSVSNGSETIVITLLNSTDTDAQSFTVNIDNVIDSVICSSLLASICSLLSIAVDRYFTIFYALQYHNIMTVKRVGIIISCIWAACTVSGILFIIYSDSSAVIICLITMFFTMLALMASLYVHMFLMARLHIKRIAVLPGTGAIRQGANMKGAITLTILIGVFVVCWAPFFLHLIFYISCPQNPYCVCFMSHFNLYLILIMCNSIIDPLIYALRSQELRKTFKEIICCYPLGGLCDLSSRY
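Test system: U2OS cells stably expressing human melanocortin 4 receptor (MC4R); also added: Melanotan II challenge; compound: 6.5 µM single dose; timing: 30-min compound preincubation, 1-h Melanotan II challenge, 1-h detection, room temperature; signal: Eu-cAMP/anti-cAMP TR-FRET, emission 671 nm; repeats: one well per compound, no replicates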
NR2E3 ag-1 = human photoreceptor-specific nuclear receptor agonism; Q9Y5X4; CHO-S Gal4-NCOR/VP16-NR2E3 two-hybrid, luciferase; inhibition of corepressor binding, % at 3.98 µM; 0.35% of 360,000 active;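 active = inhibition above the mean of all tested compounds plus 3 SD, cut at about 70% in these data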;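 note: 0% = DMSO with NR2E3 transfected cells and 100% = cells lacking NR2E3 construct; higher means lower luciferase signal from less NR2E3 corepressor binding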
MC4R ag barr = agonists of human melanocortin 4 receptor (MC4R) beta-arrestin; U2OS MC4R beta-arrestin complementation, luminescence; percent of melanotan II response, DMSO zero; AID 540308; 0.98% of 360,000 active; activation, % at 8.9 µM;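 active = activation above a per-plate cutoff, the mean activation of sample wells on that plate plus 3 SD, cut at about 8% in these data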
Rev-erbA mod = modulates human Rev-erb alpha binding to DNA | P20393 | Rev-erbα–FITC-DNA binding, fluorescence polarization, 90 min | activity, % at 10 µM | 0.79% of 370,000 active | AID 1259318;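 active = activity above about 14%, limit read from the data; passing the limit was not always enough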;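 note: 0% = DMSO wells with 35 nM protein and 100% = DMSO wells with 750 nM protein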
NR2E3 ag-2 = agonists of human nuclear receptor NR2E3; Q9Y5X4; GST-NR2E3/biotin-RetCOR TR-FRET, 1536-well; inhibition of corepressor binding, % at 4.78 µM; 0.12% of 320,000 active; AID 2300;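 active = percent inhibition above the cutoff of mean plus 3 SD of all tested compounds, set per screening campaign, cut at about 20% in these data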;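 note: 0% = DMSO wells and 100% = biotin wells as full block of FRET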
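Test system: GST-NR2E3 and biotin-RetCOR proteins | Quantity: 1.35 nM GST-tagged NR2E3 final | Medium: Tris pH 7.5 | Also added: 7 nM biotin-RetCOR | Dosing: Compound at 4.8 µM, single dose | Timing: 5 h at 4 °C | Detection: Time-resolved FRET | Read-out basis: Percent inhibition | Benchmarks: Biotin wells as high control, 0.6% DMSO wells as low control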
PG9 binder = small molecules binding HIV-1 gp120 antibody PG9; inhibition, % at 6.7 µM; TR-FRET gp120-PG9 antibody binding; 0.43% of 360,000 active; AID 624416; in the data active = inhibition above about 8.5%
MC4R barr conf = human MC4R beta-arrestin agonism confirmation. shares compounds with MC4R ag barr. U2OS MC4R beta-arrestin recruitment, luminescence; scaled DMSO 0%, Melanotan II 100%. activation, % at 8.9 µM. 31% of 2,400 active. AID 602192;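 active = mean activation across replicates above the hit cutoff set in the earlier primary screen, cut at about 8% in these data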
MOR DOR agonist = activates mu-delta opioid heterodimer, MC4R agonist counter-screen | AID 602194 | activation, % at 9.2 µM | 5.8% of 2,400 active | U2OS PathHunter beta-arrestin, beta-gal luminescence; percent of deltorphin B response, DMSO zero | shares compounds with MC4R ag barr;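 active = mean activation across replicates exceeds the hit threshold derived in the earlier primary screen, cut at about 18% in these data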;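 note: 100% = deltorphin B at 0.9 µM final and 0% = DMSO alone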
* hit, by the source's call; · = no result shown. Most compounds without a hit are left out; they make up all but 2.7% or so of the library.

SMILES	MC4R antag cAMP	NR2E3 ag-1	MC4R ag barr	Rev-erbA mod	NR2E3 ag-2	PG9 binder	MC4R barr conf	MOR DOR agonist
O=C(CSc1nccc(-c2ccc(Br)cc2)n1)NCCc1ccccc1	6	-7	12*	15	2	1	1	4
Cc1ccccc1OCc1nc2ccccc2c(=O)n1/N=C/c1c[nH]c2ccccc12	-3	-7	29*	-5	3	-1	8	6
COc1ccc(NC(=O)OC(CN2CCCCC2)C(F)(F)F)cc1 (centres undefined)	-1	-8	0	-8	0	0	·	·
CCNc1cc(N2CCN(S(=O)(=O)c3ccc4c(c3)CCCC4)CC2)ccc1[N+](=O)[O-]	10	-22	-1	1	7	3	·	·
Cc1ccc(Cc2c(-c3ccc(C#N)cc3)nc3ccc(C)cn23)cc1	·	·	·	-5	·	0	·	·
COc1cc(NC(=O)c2ccc(C)cc2C)ccc1NC(=O)c1cc2ccccc2o1	5	-23	12*	-1	-1	2	16*	12
O=C(NCCCN1CCC(Cc2ccccc2)CC1)c1ccc2nc(N3CCOCC3)sc2c1	4	-2	1	1	0	0	·	·
O=C(Nc1cccc(Cl)c1Cl)c1ccc(-c2ccccc2)cc1	-1	-46	4	3	3	1	·	·
NC(Cc1ccc(C(F)(F)F)cc1)c1csc(NC(=O)Nc2ccccc2)n1 (centres undefined)	1	-3	19*	6	·	1	19*	13
CC(C)NC(=O)C1(N2C(=O)c3ccccc3C2=O)CCCC1	-4	2	1	-6	·	-1	·	·
COc1ccc(C(NC(=O)C2CCN(CCOc3ccc(Cl)cc3Cl)CC2)c2ccccc2C)cn1 (centres undefined)	3	-17	53*	0	·	-2	35*	13
CCn1cc([N+](=O)[O-])c(C(=O)N2N=C(c3ccc(Cl)c(Cl)c3)CC2c2ccccc2O)n1 (centres undefined)	11	-24	6	7	3	1	·	·
COc1ccc(/C=C/C(=O)Nc2ccc(OC)cc2[N+](=O)[O-])cc1	-4	3	32*	1	-1	-1	7	10
CCOC(=O)c1c(C)[nH]c(C(=O)COC(=O)c2oc3ccc(OC)cc3c2C)c1C	0	-2	-1	3	2	1	·	·
COc1ccc(OC)c(NC(=O)c2cc(-c3cc(C)ccc3O)n[nH]2)c1	0	-38	10*	-20	·	-1	2	15
O=C(N=Nc1c(O)n(Cc2ccccc2)c2ccccc12)c1cc2ccccc2cc1O	-6	-47	16*	-10	-1	-3	19*	16
COc1ccc2c(c1)oc(=O)c1ccccc12	-3	-32	1	2	0	1	·	·
Cc1cccc(NC(=O)CN2C(=O)CCSc3ccc(S(=O)(=O)N4CCOCC4)cc32)c1C	1	-15	0	5	3	0	·	·
Cc1cc(C)cc(OC(=O)CCN2C(=O)c3ccccc3C2=O)c1	0	9	3	-2	-5	-1	·	·
CCN1CCN(c2cc(N3CCc4ccccc4C3)c(F)cc2[N+](=O)[O-])CC1	-6	7	15*	6	-6	-2	14*	15
COC[C@@H]1CCCN1c1ccc2c(c1)O[C@H](COCc1ccccc1)CN([C@H](C)c1ccccc1)S2(=O)=O	·	-25	·	-1	·	-1	·	·
CC(=O)N(Cc1c(C)nn(-c2ccccc2)c1Cl)c1ccc(Cl)cc1	0	-17	0	4	1	-1	·	·
Cc1ccccc1NC(=S)NCC(c1cccnc1)N(C)C (centres undefined)	-1	-18	-1	2	-2	-2	·	·
COc1ccc(NC(=O)Cc2nnc(N)s2)cc1	23	8	1	-2	-2	0	·	·
c1ccc(OCCCn2nnc(-c3ccc(N4CCOCC4)cc3)n2)cc1	-2	-21	17*	1	3	1	3	12
SMILES	MC4R antag cAMP	NR2E3 ag-1	MC4R ag barr	Rev-erbA mod	NR2E3 ag-2	PG9 binder	MC4R barr conf	MOR DOR agonist
CC1(C(=O)NS(=O)(=O)c2ccccc2C(F)(F)F)CCN1C(=O)C1CCCCC1 (centres undefined)	-1	-11	0	-5	·	0	·	·
COC1CCN(Cc2c(C(=O)N3CCc4ccccc4C3)nc3ccc(Cl)cn23)CC1	4	-14	-4	0	5	-2	·	·
Cc1cccc(Oc2nccc(C(F)(F)F)c2C(=O)Nc2ccc(F)cc2F)c1	-10	15	20*	2	-7	-1	0	5
O=C(N[C@@H](Cc1c[nH]c2ccccc12)C(=O)O)c1ccccc1Cl	2	5	-3	2	0	-1	·	·
COc1ccccc1C(=O)NC(=S)Nc1ccc(NC(=O)c2cccs2)cc1	9	-1	27*	-7	2	-1	5	5
COc1ccc2c(c1)OC(c1ccccc1)(C(F)(F)F)NC2=O (centres undefined)	8	-5	-2	-2	-1	-2	·	·
N=c1c2c(ncn1Cc1ccco1)Oc1c(ccc3ccccc13)C2c1ccccc1 (centres undefined)	21	-16	-2	-6	1	0	·	·
O=c1[nH]c(SCc2ccc(F)cc2Cl)nc2ccccc12	-7	-21	10*	3	4	2	2	6
O=C(Nc1cccc(F)c1)N1CC=C(n2c(=O)[nH]c3ccccc32)CC1	10	-2	-2	2	2	0	·	·
O=C(CSc1nc(-c2cccs2)cc(C(F)(F)F)n1)Nc1cc(OCC(F)(F)F)cc([N+](=O)[O-])c1	11	-16	6	4	-4	-2	·	·
Cc1ccn2c(=O)c(C(=O)NCCN3CCOCC3)c(O)nc2c1	1	-15	-1	-3	1	1	·	·
O=C(CCc1ccccc1)N/N=C/c1cc(Br)ccc1O	1	-39	15*	-10	1	-1	-1	7
Cc1ccc(C(C)C)c(OCc2ccc(C(=O)N/N=C/c3ccc(O)c(O)c3)cc2)c1	18	-72	20*	1	0	2	9.0*	6
Cc1ccc(-c2[nH]ncc2/C=N/n2c(COc3ccccc3C)nc3ccccc3c2=O)cc1	4	6	19*	-1	0	1	3	5
Cc1ccc2oc3c(SCc4nc5ccccc5[nH]4)nc(C)nc3c2c1	-3	-21	-1	-4	·	-3	·	·
COc1cccc(N2CCN(C(=O)CCCCCn3c(=S)[nH]c4cc5c(cc4c3=O)OCO5)CC2)c1	-2	-7	35*	-16	4	3	14*	21*

Assay outcomes deposited in PubChem BioAssay by several laboratories.
